Measured values published in paper PMC9061760 (RSC Advances, 2019).
Values joined by “and” are separate entries in the source; they are usually repeats but may differ in a detail not shown here. Equal values may be shown once.

What was measured:
[1] = Steady state UV/Vis absorption; assay type: physicochemical; settings: for ε 355 (extinction coefficient): 355 nm
[2] = Laser flash photolysis; assay type: physicochemical; settings: excitation 355 nm, 30 mJ, 0.4 mM in 5× PBS buffer, pH 7
How it was run: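 Transient absorption after a single 355 nm pulse (third harmonic) from a Nd:YAG laser at 30 mJ pulse energy. Test compound at 0.4 mM in 5× PBS buffer, pH 7, in a 1 cm × 1 cm cuvette. The kinetic trace of the transient species, assigned to the nitronate, was followed over time to obtain its decay.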

ε 355 (extinction coefficient) [1] [M⁻¹ cm⁻¹] | λmax (additional absorption band) [1] [nm] | extinction coefficient at λmax ([1]; at 365 nm) | Compound | time constant of nitronate decay observed at 430 nm [2]
430 | – | – | N[C@@H](CC(=O)O)C(=O)OC(C(=O)O)c1ccccc1[N+](=O)[O-].O=C(O)C(F)(F)F (mixture of isomers) [1a, α-carboxynitrobenzyl L-aspartate] | –
4060 | 365 | ~ 4000 M^−1 cm^−1 | N[C@@H](CC(=O)O)C(=O)OC(C(=O)O)c1cc2c(cc1[N+](=O)[O-])OCO2.O=C(O)C(F)(F)F (stereo partly drawn) [1b, α-carboxynitropiperonyl L-aspartate] | 0.87 ms and 0.87 ± 0.04 ms
